Experimental findings from ChEMBL document CHEMBL5653624 (Biochem Pharmacol, 2016) are described below.

Calls of active or inactive are those of the source. The calls are words filed in the database; no cut-off is given here. Bounds are passed on as bounds.

Series [1] concerns RAW264.7. In words: Antiinflammatory activity in mouse RAW264.7 cells assessed as down regulation of LPS/IFNgamma-induced IL-1beta gene expression at 1 uM preincubated for 20 hrs followed by LPS/IFNgamma stimulation and measured after 4 hrs by RT-qPCR analysis. To be noted: time 24.0 hrs. The format is functional, cell-based. An outline of the steps: (§1)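 RAW 264.7 macrophages in DMEM/10% FBS received 1 μM RGFP966 for 20 h, with LPS/IFNγ for the last 4 h. Washed with cold DPBS, total RNA isolated, integrity checked by 28S/18S. RT-qPCR by comparative Ct (2−ΔΔCt), fold change versus LPS/IFNγ control. Mean ± SD of 3–5 independent experiments.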

Series [2] concerns HASMC. Kind of series: Antiinflammatory activity in HASMC cells assessed as effect on LPS/IFNgamma-induced IL-6 gene expression at 2 uM […] and measured after 4 hrs by RT-qPCR analysis. The series is classed as functional, cell-based. To be noted: Homo sapiens. An outline of the steps: (§2)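 HBE cells (passage 73–103) or immortalized hASM cells (2–3 donors, passage 27–35), serum-starved. Then 2 μM RGFP966 for 20 h, with LPS/IFNγ for the last 4 h. Total RNA isolated; RT-qPCR by 2−ΔΔCt, fold change versus LPS/IFNγ control. Mean ± SD of 3–5 independent experiments.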
In general terms: In qPCR the cycle at which signal appears reflects the starting amount.

Series [3] has as its system Lung. In words: Antiinflammatory activity in C57bl/6 mouse precision-cut lung slices assessed as effect on LPS/IFNgamma-induced HDAC1 expression at 1 to 10 uM preincubated for 20 hrs followed by LPS/IFNgamma stimulation and measured after 4 hrs by Western blot analysis. The series is classed as functional, tissue-based. To be noted: dose 1-10 µM, time 24.0 hrs. In general terms: In western blotting, separated proteins are transferred to a membrane and probed.

Series [4] deals with T1, Histone deacetylase 3 (Mus musculus) (UniProt O88895).
T1 sequence (whole entry): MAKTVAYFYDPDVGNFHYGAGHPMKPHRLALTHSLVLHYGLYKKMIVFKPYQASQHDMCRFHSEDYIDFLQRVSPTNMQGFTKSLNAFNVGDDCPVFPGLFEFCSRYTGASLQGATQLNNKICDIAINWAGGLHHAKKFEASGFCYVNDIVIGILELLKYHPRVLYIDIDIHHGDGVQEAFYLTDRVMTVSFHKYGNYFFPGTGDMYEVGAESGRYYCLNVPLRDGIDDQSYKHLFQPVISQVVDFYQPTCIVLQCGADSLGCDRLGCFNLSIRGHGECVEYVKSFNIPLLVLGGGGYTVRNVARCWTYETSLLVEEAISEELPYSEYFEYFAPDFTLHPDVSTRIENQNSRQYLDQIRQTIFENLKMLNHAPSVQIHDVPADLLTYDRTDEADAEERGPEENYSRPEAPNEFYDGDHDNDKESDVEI
In words: Inhibition of HDAC3 in mouse RAW264.7 cells assessed as effect on histone H4 acetylation measured after 20 hrs by Western blot analysis. The format is cell-based. An outline of the steps: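 Histones extracted from RAW 264.7 cells after 20 h inhibitor treatment, protein quantified by micro BCA (BSA standard), and H3 and H4 acetylation assessed by Western blot versus vehicle-treated cells.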

The subject of series [5] is Lung. In words: Antiinflammatory activity in C57bl/6 mouse precision-cut lung slices assessed as down regulation of LPS/IFNgamma-induced IL-12b gene expression at 1 to 10 uM preincubated for 20 hrs followed by LPS/IFNgamma stimulation and measured after 4 hrs by RT-qPCR analysis. The series is classed as functional, tissue-based. The conditions noted are these: dose 1-10 µM, time 24.0 hrs. An outline of the steps:
(§3)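 PCLS, 250 μm thick, cut from agarose-filled lungs of male C57bl/6 mice (24–28 g, 8–10 weeks). Three slices per well at 37 °C, 5% CO2. Slices received RGFP966 at 1 and 10 μM final for 20 h, with 10 ng/ml LPS and 10 ng/ml IFNγ stimulation. RNA isolated; RT-qPCR fold change versus LPS/IFNγ control by 2−ΔΔCt. Mean ± SD, n = 3–5.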

The target of series [6] is T1, Histone deacetylase 3 (Mus musculus). In words: Inhibition of HDAC3 in mouse RAW264.7 cells assessed as effect on LPS/IFNgamma-induced IkappaBalpha activation preincubated for 20 hrs followed by LPS/IFNgamma stimulation and measured after 1 hr by Western blot analysis. The format is cell-based.
The test system of series [7] is Lung. Kind of series: Antiinflammatory activity in C57bl/6 mouse precision-cut lung slices assessed as upregulation of LPS/IFNgamma-induced IL-1beta gene expression at 1 to 10 uM preincubated for 20 hrs followed by LPS/IFNgamma stimulation and measured after 4 hrs by RT-qPCR analysis relative to control. The series is classed as functional. The conditions noted are these: dose 1-10 µM; time 24 hrs. An outline of the steps:
as §3

A short description of series [8]: Cytotoxicity against HBE cells assessed as reduction in cell viability at 2 uM measured after 20 hrs by MTS assay. The conditions noted are these: human. The format is toxicity, cell-based. An outline of the steps:
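MTS viability assay. RAW 264.7 cells seeded at 25,000 cells/cm2; HBE and hASM cells at 70% confluency and serum-starved for 24 h. Exposure for 20 h with LPS/IFNγ stimulation. MTS reagent added for 1 h at 37 °C in the dark, absorbance read at 490 nm. LPS/IFNγ-stimulated cells without inhibitor set at 100%.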

Series [9] relates to Lung. In words: Antiinflammatory activity in C57bl/6 mouse precision-cut lung slices assessed as down regulation of LPS/IFNgamma-induced iNOS gene expression at 1 to 10 uM preincubated for 20 hrs followed by LPS/IFNgamma stimulation and measured after 4 hrs by RT-qPCR analysis. The format is functional, tissue-based. The conditions noted are these: dose 1-10 µM, time 24.0 hrs. An outline of the steps:
as §3

Series [10] concerns RAW264.7. In words: Antiinflammatory activity in mouse RAW264.7 cells assessed as down regulation of LPS/IFNgamma-induced IL-12b gene expression at 1 uM preincubated for 20 hrs followed by LPS/IFNgamma stimulation and measured after 4 hrs by RT-qPCR analysis. To be noted: time 24.0 hrs. The format is functional, cell-based. An outline of the steps:
as §1

Series [11] has as its system HASMC. Kind of series: Antiinflammatory activity in HASMC cells assessed as effect on LPS/IFNgamma-induced IL-10 gene expression at 2 uM […] by RT-qPCR analysis. The series is classed as functional, cell-based. The conditions noted are these: Homo sapiens. An outline of the steps:
as §2

For series [12], the system named is RAW264.7. In words: Antiinflammatory activity in mouse RAW264.7 cells assessed as effect on LPS/IFNgamma-induced TNFalpha gene expression at 1 uM preincubated for 20 hrs followed by LPS/IFNgamma stimulation and measured after 4 hrs by RT-qPCR analysis. The series is classed as functional, cell-based. To be noted: time 24.0 hrs. An outline of the steps: as §1

Series [13] has as its system Lung. In words: Antiinflammatory activity in C57bl/6 mouse precision-cut lung slices assessed as effect on LPS/IFNgamma-induced HDAC2 expression at 1 to 10 uM preincubated for 20 hrs followed by LPS/IFNgamma stimulation and measured after 4 hrs by Western blot analysis. The series is classed as functional, tissue-based. The conditions noted are these: dose 1-10 µM, time 24.0 hrs.

Series [14] relates to Lung. In words: Antiinflammatory activity in C57bl/6 mouse precision-cut lung slices assessed as upregulation of LPS/IFNgamma-induced IkappaBalpha expression at 1 to 10 uM preincubated for 20 hrs followed by LPS/IFNgamma stimulation and measured after 4 hrs by Western blot analysis. The series is classed as functional, tissue-based. The conditions noted are these: dose 1-10 µM, time 24.0 hrs.

In series [15] the test system is HBE. Kind of series: Antiinflammatory activity in HBE cells assessed as effect on LPS/IFNgamma-induced iNOS gene expression at 2 uM […] by RT-qPCR analysis. The series is classed as functional, cell-based. To be noted: Homo sapiens. An outline of the steps:
as §2

In series [16] the target is Histone deacetylase 2 (Mus musculus) (UniProt P70288). Kind of series: Effect on HDAC2 nuclear localization in LPS/IFNgamma-stimulated mouse RAW264.7 cells preincubated for 20 hrs followed by LPS/IFNgamma stimulation and measured after 1 hr by Hoechst staining based confocal laser scanning microscopy. The series is classed as cell-based. An outline of the steps:
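RAW 264.7 cells at 20,000 cells/cm2 received 1 μM RGFP966 for 20 h, then 1 h LPS/IFNγ. Fixed in 4% formaldehyde, permeabilized with 0.25% Triton X-100, blocked with 5% BSA. Primary antibodies 2 h at 4 °C, AlexaFluor secondaries 1 h, Hoechst nuclear stain. Confocal imaging at 630×; 4 independent experiments.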

Chain of Histone deacetylase 2 (Mus musculus) (P70288 whole entry): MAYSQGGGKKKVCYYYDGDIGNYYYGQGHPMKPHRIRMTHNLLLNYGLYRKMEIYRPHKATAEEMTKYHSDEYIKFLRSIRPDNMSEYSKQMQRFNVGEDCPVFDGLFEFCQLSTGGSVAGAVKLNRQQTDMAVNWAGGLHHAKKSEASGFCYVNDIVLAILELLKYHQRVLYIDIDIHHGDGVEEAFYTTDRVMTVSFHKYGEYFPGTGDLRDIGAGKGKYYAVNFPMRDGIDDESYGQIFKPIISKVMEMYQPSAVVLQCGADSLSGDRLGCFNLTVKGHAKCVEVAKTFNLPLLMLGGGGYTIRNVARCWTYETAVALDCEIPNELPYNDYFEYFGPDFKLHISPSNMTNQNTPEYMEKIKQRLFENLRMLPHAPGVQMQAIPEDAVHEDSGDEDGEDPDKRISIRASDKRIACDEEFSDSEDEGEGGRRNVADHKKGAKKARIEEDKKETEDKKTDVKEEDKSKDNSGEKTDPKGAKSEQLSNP

Regarding `Nc1cc(F)ccc1NC(=O)/C=C/c1cnn(C/C=C/c2ccccc2)c1`, the result in series [1], in series [5], in [9], in [10] and in series [14] was Active. The result in [2], in series [3], in series [11], in [12], in [13] and in series [15] was inactive. Further, the result in series [16] was inactive. Further, the inhibition entry in series [4] and in series [6] was “inactive” in each case. Also, the “fold change (FC)” value in series [7] is given as >2. Further, in series [8], the Activity entry is reported as “Non-Toxic”.
